Among the data in ChEMBL document CHEMBL1157974, “C18 dibenzocyclooctadiene lignans from Kadsura philippinensis” (2006) are EC50 and Activity values, retold here.

Holding throughout (format): functional
In assay [1] the test system is HeLa. The assay is described as follows: Cytotoxicity against human HeLa cells by MTT assay. To be noted: read-out: ED50 (the source's name). Put shortly: (§1)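 Cells obtained from ATCC. Cytotoxicity read by MTT [3-(4,5-dimethylthiazol-2-yl)-2,5-diphenyltetrazolium bromide] colorimetric method.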
In general terms: Tetrazolium assays rely on reduction of a dye to a coloured formazan, in cell work by metabolically active cells.

Assay [2] is described as follows: Cytotoxicity against human Hepa 59T/VGH cells by MTT assay. Conditions: read-out: ED50 (the source's name).
Assay [3] relates to KB. The experiment in a line: Cytotoxicity against human KB cells by MTT assay. Conditions: read-out: ED50 (the source's name). Put shortly:
as §1

The subject of assay [4] is Radical scavenging activity. The assay is described as follows: Antioxidant activity assessed as DPPH radical scavenging activity at 100 uM. The method in brief: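 Test compound in 100 mM Tris-HCl (pH 7.4) added to 500 μM DPPH in ethanol (concentration of the added solution), shaken, then left 20 min at room temperature in the dark. Absorbance read at 517 nm by UV-vis spectrophotometer; a table footnote cites a DPPH-HPLC method. Values are mean ± SD of 8 samples.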

On to `COc1c2c(cc3c1-c1c(cc4c(c1OC)OCO4)[C@H](O)[C@@H](C)[C@@H](C)C3)OCO2`, for which the EC50 in assay [1], in assay [2] and in assay [3] was at least 5 µg/mL each time.
For `O=C1O[C@H]([C@@H](O)CO)C(O)=C1O`, the Activity in assay [4] worked out at 12.5%.
With `COc1cc2c(c(O)c1OC)-c1c(cc3c(c1OC)OCO3)[C@H](OC(=O)/C=C/c1ccccc1)[C@H](C)[C@H](C)C2` [1-DEMETHYLKADSUPHILIN A], the EC50 in assay [1], in assay [2] and in assay [3] was at least 5 µg/mL in each case.
For `C/C=C(/C)C(=O)O[C@H]1c2cc3c(c(OC)c2-c2c(cc(OC)c(OC)c2O)C[C@@H](C)[C@H]1C)OCO3` [ANGELOYLBINANKADSURIN A], the EC50 in assay [1], in assay [2] and in assay [3] was at least 5 µg/mL in each case. In assay [4], the Activity was 2.3%.
Turning to `COC1=C(OC)C(=O)[C@]23C(=C1)C[C@@H](C)[C@@]2(C)[C@@H](O)c1cc2c(cc13)OCO2` [KADSULIGNAN K], the EC50 in assay [1], in assay [2] and in assay [3] was at least 5 µg/mL throughout. In addition, the Activity in assay [4] turned out to be 4.6%.
For `COc1cc2c(c(OC)c1OC)-c1c(cc3c(c1OC)OCO3)[C@H](OC(=O)/C=C/c1ccccc1)[C@H](C)[C@H](C)C2` [KADSUPHILINS A], the EC50 in assay [1], in assay [2] and in assay [3] was at least 5 µg/mL throughout. In assay [4], the Activity was found to be 1.5%.
Regarding `COc1c(O)cc2c(c1OC)-c1c(cc3c(c1OC)OCO3)C[C@H](C)[C@H](C)[C@@H]2O` [KADSUPHILINS B], the EC50 in assay [1], in assay [2] and in assay [3] was at least 5 µg/mL each time.
For the compound `C/C=C(/C)C(=O)O[C@H]1c2cc3c(c(OC)c2-c2c(cc(OC)c(OC)c2O)[C@H](OC(=O)/C(C)=C\C)[C@](C)(O)[C@H]1C)OCO3` [SCHIZANRIN J], the EC50 in assay [1], in assay [2] and in assay [3] was at least 5 µg/mL throughout. Further, the Activity in assay [4] is 1.9%.
